Where two headings read alike, the source gives them in different places.
Legend:
MCL cell lines = assay: CellTiter-Glo viability assay, mean over MCL cell lines; assay type: cell-based; settings: 72 h, read-out: mean GI50
[1] = tested on: BCR pathway in DoHH-2 cells; assay: BCR downstream signaling in IgM-stimulated cells, Western blot; assay type: cell-based; settings: IgM-stimulated DoHH-2
REC-BTK^wt (REC-1) cells = assay: CellTiter-Glo viability assay; assay type: cell-based; settings: Homo sapiens, Rec1, 72 h
REC-BTK^KO cells = assay: CellTiter-Glo viability assay; assay type: cell-based
[2] = tested on: 10 parental B-NHL cell lines; assay: CellTiter-Glo viability assay, mean over cell line panel; assay type: cell-based; settings: 72 h, read-out: mean GI50
CLL, MCL, WM = settings: cited from earlier work; for preliminary overall response rate (ORR): 200 mg daily monotherapy, median follow-up 7 months ref 17
BTK [3] = target: T1, BTK (Homo sapiens, UniProt Q06187); assay: KINOMEscan quantitative binding assay
T1 sequence (Q06187 whole entry): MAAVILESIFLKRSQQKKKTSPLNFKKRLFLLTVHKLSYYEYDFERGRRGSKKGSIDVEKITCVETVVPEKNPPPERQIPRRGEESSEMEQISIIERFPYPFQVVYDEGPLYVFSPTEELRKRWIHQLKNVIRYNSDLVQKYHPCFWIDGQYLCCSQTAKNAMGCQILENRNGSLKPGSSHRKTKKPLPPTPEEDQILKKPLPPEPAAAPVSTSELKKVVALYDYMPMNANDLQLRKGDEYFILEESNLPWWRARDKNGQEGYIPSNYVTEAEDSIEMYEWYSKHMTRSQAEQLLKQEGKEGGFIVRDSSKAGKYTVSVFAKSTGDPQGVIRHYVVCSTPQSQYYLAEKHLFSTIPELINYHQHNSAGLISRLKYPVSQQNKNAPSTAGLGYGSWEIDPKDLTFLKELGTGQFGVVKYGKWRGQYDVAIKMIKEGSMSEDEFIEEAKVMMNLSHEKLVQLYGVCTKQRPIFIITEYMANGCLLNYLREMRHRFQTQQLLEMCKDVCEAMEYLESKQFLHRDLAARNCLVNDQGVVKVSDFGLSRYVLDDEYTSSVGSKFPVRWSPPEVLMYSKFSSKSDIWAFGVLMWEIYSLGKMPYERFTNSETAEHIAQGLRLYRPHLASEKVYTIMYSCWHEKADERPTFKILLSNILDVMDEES

CLL = assay: Phase I trial NCT03671590, clinical outcome of 6 patients with CLL; assay type: in vivo, human
Procedure, shortened: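 Relapsed/refractory CLL patients in trial NCT03671590 took oral test compound once daily (200, 300 or 400 mg) until progression or intolerable toxicity. ALC was recorded on day 1. CLL cell percentage was derived from ALC against the upper normal limit. Best tumor reduction was assessed at C3D1 and graded as partial response or stable disease.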

[4] = PK analysis, TG-1701 plasma concentrations; assay type: in vivo, human; settings: patients, from 100 to 300 mg
BTK [5] = target: T1, BTK; assay: BTK occupancy in patient PBMC lysates; assay type: in vivo; settings: 6 patients with CLL, 4 hours after treatment
TXK = target: T2, TXK (Homo sapiens, UniProt P42681); assay: KINOMEscan quantitative binding assay
T2 sequence (P42681 1-527): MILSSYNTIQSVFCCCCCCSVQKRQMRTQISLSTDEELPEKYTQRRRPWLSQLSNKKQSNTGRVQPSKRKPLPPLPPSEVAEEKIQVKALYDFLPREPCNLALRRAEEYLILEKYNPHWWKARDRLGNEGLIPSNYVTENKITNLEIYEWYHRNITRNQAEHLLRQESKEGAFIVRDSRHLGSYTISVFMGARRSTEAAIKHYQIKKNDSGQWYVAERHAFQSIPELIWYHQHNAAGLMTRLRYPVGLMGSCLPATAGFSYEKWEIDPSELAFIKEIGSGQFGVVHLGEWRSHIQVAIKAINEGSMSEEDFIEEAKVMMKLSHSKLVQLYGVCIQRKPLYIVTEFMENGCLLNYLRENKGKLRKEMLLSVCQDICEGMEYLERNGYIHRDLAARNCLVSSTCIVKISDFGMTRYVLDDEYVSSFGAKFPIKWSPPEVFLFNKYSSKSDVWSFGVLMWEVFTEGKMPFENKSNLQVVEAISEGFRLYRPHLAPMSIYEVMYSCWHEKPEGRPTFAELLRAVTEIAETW

p-BTK, MYC, YES1 = assay: Immunoblot of p-BTK, Ikaros, MYC and YES1 in PBMC lysates of patients with CLL; assay type: in vivo, human; settings: early-responder patients, 4 hours posttreatment
REC-BTK^C481S cells = assay: CellTiter-Glo viability assay; assay type: cell-based; settings: REC-1–BTK^C481S
phosphopeptides in PBMC = assay type: in vivo, human; settings: early-responder patients, 4-hour postdose
UPN-IbruR MCL xenograft = assay: UPN-IbruR xenograft model, tumor growth; assay type: in vivo, CB17-SCID mice; settings: 25 mg/kg, every day, 17 days
Procedure, shortened: (§1)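 CB17-SCID mice were inoculated subcutaneously with […] REC-1GFP+Luc+ or UPN-IbruR cells. Tumor growth and vital parameters were monitored. Mice received oral test compound at 25 mg/kg daily or vehicle for 17 days. Endpoint tumor burden was read by bioluminescence for REC-1 and by caliper for UPN-IbruR. TGI was calculated versus vehicle.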

[6] = tested on: BTK and AKT phosphorylation; assay: MINO xenograft, intratumor BCR-related kinases by Western blot; assay type: in vivo, nude mice; settings: single oral gavage 50 mg/kg
Procedure, shortened: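 Nude mice aged 6–7 weeks were implanted subcutaneously with 5 × 10^6 MINO cells. Dosing was oral once tumors reached 100–200 mm3. Tumor protein extracts were immunoblotted for BCR-related kinases. Densitometry was normalized to GAPDH or tubulin and referred to the control sample.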

BTK^wt = BTK^wt (Homo sapiens, UniProt Q06187); assay: BTK kinase activity assay, 33P-ATP filtration; assay type: biochemical
BTK^wt, sequence (Q06187 whole entry): as the sequence (Q06187 whole entry) above

MINO MCL xenograft = MINO MCL xenograft model, tumor growth inhibition; assay type: in vivo, nude mice; settings: orally, twice a day, 16-day treatment
BTK^C481S = BTK^C481S (Homo sapiens, UniProt Q06187, C481S); assay: BTK kinase activity assay, 33P-ATP filtration; assay type: biochemical; settings: BTK^C481S vs BTK^wt
BTK^C481S, sequence (Q06187 whole entry C481S): as the sequence (Q06187 whole entry) above, with C481S counted along it

[7] = tested on: REC-1^GFP+LUC+ MCL xenograft; assay: REC-1 xenograft model, tumor growth inhibition; assay type: in vivo, CB17-SCID mice; settings: 25 mg/kg, every day, 17-day dosing
Procedure, shortened: as §1

JAK3 = JAK3 (Homo sapiens, UniProt P52333); assay: KINOMEscan quantitative binding assay
JAK3, sequence (P52333 781-1124 limits assumed): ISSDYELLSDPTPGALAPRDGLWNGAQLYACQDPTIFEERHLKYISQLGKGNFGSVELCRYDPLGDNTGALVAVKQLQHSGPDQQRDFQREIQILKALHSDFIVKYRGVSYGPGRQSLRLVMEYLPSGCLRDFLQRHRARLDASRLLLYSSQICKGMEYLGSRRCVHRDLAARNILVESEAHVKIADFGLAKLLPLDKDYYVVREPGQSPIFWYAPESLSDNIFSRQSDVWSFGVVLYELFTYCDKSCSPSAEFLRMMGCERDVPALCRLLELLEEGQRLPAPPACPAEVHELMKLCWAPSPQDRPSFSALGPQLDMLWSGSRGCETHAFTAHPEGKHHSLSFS

**Q.** Which GI50 (MCL cell lines) does the source give for C=CC(=O)N1CCC[C@@H](n2nc(-c3ccc(Oc4ccccc4)cc3)c3c(N)ncnc32)C1 [ibrutinib, reference compound] here?
**A.** 10.8 µM

**Q.** What about the “concentration of maximal effects on BCR downstream signaling” value [1] of the same compound?
**A.** 10 nmol/L

**Q.** What about the GI50 (REC-BTK^wt (REC-1) cells) of the same compound?
**A.** 5.82 µM

**Q.** What about the “sensitivity of REC-BTK^KO cells” value (REC-BTK^KO cells) of the same compound?
**A.** refractory

**Q.** And the GI50 [2]?
**A.** 14.1 µM

**Q.** Which “preliminary overall response rate (ORR)” value (CLL, MCL, WM; CLL) does the source give for CC#CC(=O)N1CC[C@@H](n2cc(-c3ccc(Oc4c(F)cccc4F)cc3)c3c(N)n[nH]c(=O)c32)C1 [TG-1701] here?
**A.** 95%

**Q.** What about the “preliminary overall response rate (ORR)” value (CLL, MCL, WM; MCL) of the same compound?
**A.** 50%

**Q.** And the “complete responses (CR)” value (CLL, MCL, WM; TG-1701 monotherapy ref 17)?
**A.** No complete responses (CR) are confirmed

**Q.** And the “preliminary overall response rate (ORR)” value (CLL, MCL, WM; WM)?
**A.** 95%

**Q.** What about the Kd (BTK [3]) of the same compound?
**A.** 3 nM

**Q.** And the “Clinical outcome (% reduction)” value (CLL; patient AII-0011, 400–300 mg daily)?
**A.** 87%

**Q.** What about the “Clinical outcome (% reduction)” value (CLL; patient AIJ-0001, 200 mg daily) of the same compound?
**A.** 38%

**Q.** And the Clinical outcome (CLL; patient AIJ-0005, 300 mg daily)?
**A.** SD-PR

**Q.** What about the “Clinical outcome (% reduction)” value (CLL; patient AIJ-0005, 300 mg daily) of the same compound?
**A.** 56%

**Q.** What about the “Clinical outcome (% reduction)” value (CLL; patient AIJ-0015, 400 mg daily) of the same compound?
**A.** 86%

**Q.** And the Clinical outcome (CLL; patient AIK-0003, 200 mg daily)?
**A.** SD (lymphocytosis)

**Q.** And the GI50 (MCL cell lines)?
**A.** 4.3 µM

**Q.** And the “concentration of maximal effects on BCR downstream signaling” value [1]?
**A.** 100 nmol/L

**Q.** What about the “dose dependence of Cmax and AUC0–8 hours” value [4] of the same compound?
**A.** approximately dose-proportional increases

**Q.** What about the BTK occupancy (BTK [5]) of the same compound?
**A.** Near-complete BTK occupancy

**Q.** And the “Kd fold higher than that of ibrutinib” value (TXK)?
**A.** 68 fold

**Q.** What about the “downregulation of MYC protein” value (p-BTK, MYC, YES1) of the same compound?
**A.** 48%

**Q.** And the “downregulation of p-BTK protein” value (p-BTK, MYC, YES1)?
**A.** 70%

**Q.** And the “increase of YES1 levels” value (p-BTK, MYC, YES1)?
**A.** ~5 fold

**Q.** And the “fold less sensitive compared with parental REC-1 cells” value (REC-BTK^C481S cells)?
**A.** 2.8 fold

**Q.** What about the “phosphorylation of Ikaros p-Ser442/445 upon treatment” value (phosphopeptides in PBMC) of the same compound?
**A.** totally dephosphorylated

**Q.** What about the “sensitivity of UPN-IbruR tumors” value (UPN-IbruR MCL xenograft) of the same compound?
**A.** almost insensitive

**Q.** What about the GI50 (REC-BTK^wt (REC-1) cells) of the same compound?
**A.** 3.83 µM

**Q.** What about the “duration of BTK and AKT dephosphorylation in tumor” value [6] of the same compound?
**A.** at least 24 hours

**Q.** What about the “earliest time of AKT dephosphorylation in tumor” value [6] of the same compound?
**A.** 4 h

**Q.** What about the “earliest time of BTK dephosphorylation in tumor” value [6] of the same compound?
**A.** 2 h

**Q.** And the EC50 (BTK^wt)?
**A.** 6.7 nM

**Q.** And the “sensitivity of REC-BTK^KO cells” value (REC-BTK^KO cells)?
**A.** refractory

**Q.** And the TGI (MINO MCL xenograft; 25 mg/kg)?
**A.** 56%

**Q.** And the TGI (MINO MCL xenograft; 50 mg/kg)?
**A.** 72%

**Q.** What about the TGI (MINO MCL xenograft; 100 mg/kg) of the same compound?
**A.** 78%

**Q.** What about the “fold decrease in inhibitory kinase activity” value (BTK^C481S) of the same compound?
**A.** 54.8 fold

**Q.** What about the GI50 [2] of the same compound?
**A.** 6.4 µM

**Q.** What about the “tumor TGI versus vehicle” value [7] of the same compound?
**A.** 53%

**Q.** What about the “Kd fold higher than that of ibrutinib” value (JAK3) of the same compound?
**A.** > 94 fold
